Experimental data collected from several papers.
Each line is one published result; the experiments were not run side by side.
Target: Dual specificity protein kinase CLK3 (CLK3, Homo sapiens, UniProt P49761)

Compound | effect on | mode | method | concentration | quantity | result
Nc1ncnc2occ(-c3ccc(NC(=O)Nc4cc(C(F)(F)F)ccc4F)cc3)c12 | cell-free assay | inhibitor | – | 20 µM | remaining signal | 54%
Cn1c2c(c3ccc(Cl)c(Cl)c31)C(C#N)C(C)(C)NC2=O (stereo not drawn) | thermal stability | – | DSF | 10 µM | ΔTm | 1.9 °C
O=C(Nc1cnn(-c2csc(C(=O)NC3COC3)c2)c1)Nc1ccccc1Cl | enzyme activity | inhibitor | – | 5 µM | remaining activity | 120%
CO[C@@H](C)c1c(Nc2ccc([C@H](N(C)C(=O)C3CCS(=O)(=O)CC3)C(F)(F)F)cc2)cnc2cc(Cl)nn12 | cell-free assay | – | competition with immobilised ligand | 1 µM | remaining binding | 87%
Cc1sc(C(=O)NC2COC2)cc1-n1cc(NC(=O)Nc2c(F)cccc2Cl)cn1 | enzyme activity | inhibitor | – | 10 µM | remaining activity | 99.6%
Cc1ccc(NC(=O)c2ccc(C)c(C(F)(F)F)c2)cc1C#Cc1nn(C2CCC(O)CC2)c2ncnc(N)c12 (stereo not drawn) | cell-free assay | – | – | 10 µM | remaining signal | 83%
N#CC1c2c([nH]c3c(Cl)c(Cl)ccc23)C(=O)NC12CCCCC2 (racemic) | thermal stability | – | DSF | 10 µM | ΔTm | 2.1 °C
O=C(O)[C@@H]1[C@@H](Cn2nnc3ccccc3c2=O)CC[C@H]1C(=O)c1ccc(OCCC2CCOCC2)cc1 | cell-free assay | – | competition with immobilised ligand | 1 µM | remaining binding | 91%
Cc1cc(NC(=O)c2cccc3cc(-c4cccc5[nH]nc(N)c45)ccc23)ccc1F | enzyme activity | inhibitor | – | 0.1 µM | activity vs control | 97%
CCC(=N\O)/C(C)=C/c1ccc(F)cc1 | cell-free assay | – | competition with immobilised ligand | 1 µM | remaining binding | 73%
COc1cc2c(N3CCN(C(=O)Nc4ccc(OC(C)C)cc4)CC3)ncnc2cc1OCCCN1CCCCC1 | cell-free assay | – | – | 0.5 µM | remaining signal | 93.4%
COc1cc2ncnc(Nc3ccc(Oc4ccccc4)cc3C)c2cc1OC | enzyme activity | inhibitor | – | 1 µM | inhibition | 5%
COc1ccc2c(O[C@@H]3C[C@H]4C(=O)N[C@]5(C(=O)O)CC5/C=C\CCCCC[C@H](NC(=O)OC5CCCC5)C(=O)N4C3)cc(-c3csc(NC(=O)C(C)C)n3)nc2c1C (stereo partly drawn) | cell-free assay | – | competition with immobilised ligand | 1 µM | remaining binding | 100%
Clc1ccc(Nc2nnc(Cc3ccncc3)c3ccccc23)cc1 | cell-free assay | – | – | 0.5 µM | remaining signal | 105%
CN(C)c1ncnc(-c2ccc3nc(Nc4cc(CN5CCN(C(=O)CC(F)(F)F)CC5)ccn4)[nH]c3c2)c1Cl | cell-free assay | – | competition with immobilised ligand | 1 µM | remaining binding | 100%
CC(C)(O)[C@H]1CC[C@H](Nc2ccc3ncc(-c4cccc(C(F)(F)F)c4)n3n2)CC1 | enzyme activity | inhibitor | – | 1 µM | remaining activity | 59.3%
CC(C)(C)c1nc(-c2cccc(NS(=O)(=O)c3c(F)cccc3F)c2F)c(-c2ccnc(N)n2)s1 | enzyme activity | inhibitor | radiometric | 1 µM | remaining activity | 74%
CCN(CC)CCNC(=O)c1c(C)[nH]c(/C=C2\C(=O)Nc3ccc(F)cc32)c1C | enzyme activity | inhibitor | – | 0.3 µM | inhibition | -1%
CCC1(CC)NC(=O)c2c(c3ccc(Cl)c(Cl)c3n2C)C1C#N (stereo not drawn) | thermal stability | – | DSF | 10 µM | ΔTm | 0.3 °C
N#CCCc1ccc2c(c1)-c1[nH]c3ccc([N+](=O)[O-])cc3c1CC(=O)N2 | cell-free assay | – | – | 0.5 µM | remaining signal | 108%
Cn1c2c(Cl)c(Cl)ccc2c2cc[nH]c(=O)c21 | thermal stability | – | DSF | 10 µM | ΔTm | 1.5 °C
CNC(=O)c1cc(Oc2ccc(NC(=O)Nc3ccc(Cl)c(C(F)(F)F)c3)cc2)ccn1 | enzyme activity | inhibitor | – | 10 µM | inhibition | 13%
O=C1NC(=O)c2cc(Nc3ccc(F)cc3)c(Nc3ccc(F)cc3)cc21 | cell-free assay | – | – | 0.5 µM | remaining signal | 93.7%
Cc1cnc(NC2CCOCC2)nc1-n1cnc(C(=O)NC(CN)c2cc(F)cc(Cl)c2)c1 (stereo not drawn) | enzyme activity | inhibitor | radiometric | 1 µM | remaining activity | 99%
O=C(N[C@H]1CCCCC/C=C\C2C[C@@]2(C(=O)O)NC(=O)[C@@H]2C[C@@H](Oc3ccncc3)CN2C1=O)OC1CCCC1 (stereo partly drawn) | binding | – | competition with immobilised ligand | 1 µM | remaining binding | 93%
CCN1/C(=C/C(C)=O)Sc2ccc(OC)cc21 | cell-free assay | – | – | 0.5 µM | remaining signal | 95%
C[C@@H]1CN(c2cc(-c3nn(C)c4ccc(OC5(C)CC5)cc34)ncn2)C[C@H](C)O1 | cell-free assay | – | competition with immobilised ligand | 1 µM | remaining binding | 98%
CC/C(=N\NC(=O)NCc1cccc(O)c1)c1ccc(O)c(C)c1O | enzyme activity | inhibitor | – | 0.1 µM | inhibition | -1.4%
Cc1ccc(Nc2nccc(N(C)c3ccc4c(C)n(C)nc4c3)n2)cc1S(N)(=O)=O | enzyme activity | inhibitor | – | 10 µM | inhibition | 32%
O=C(NC[C@@H]1[C@H]2CN(C(=O)OCc3cc(C(F)(F)F)cc(C(F)(F)F)c3)C[C@@H]12)c1ccc2[nH]nnc2c1 | cell-free assay | – | competition with immobilised ligand | 1 µM | remaining binding | 78%
